Data taken from PMC4651729 (ACS chemical neuroscience, 2015).
“Also recorded” adds a separate entry of the source. Marks after values point to notes of the source that are not given here.

What was measured:
mouse MOR-1 = mouse MOR-1 (Mus musculus, UniProt P42866); test: [125I]BNtxA competition binding, CHO cell membranes, MOR-1; conditions: for fold higher MOR-1 affinity than corresponding 14-OH-epoxymorphinan analog: 6 vs 19, 16 vs 1, 17 vs 20; for selectivity for MOR-1 over 6TM/E11 sites: ratio of Ki; for Ki: read-out: Ki MOR-1, [125I]BNtxA 0.1 nM, CHO membranes, mouse MOR-1
Procedure, shortened: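 Mouse MOR-1 clone stably expressed in CHO cells; membranes incubated 90 min at 25 °C in 50 mM potassium phosphate buffer, pH 7.4, with 5 mM MgSO4, no blockers. Filtration through glass-fibre filters, three washes with ice-cold 50 mM Tris-HCl, pH 7.4. Nonspecific binding with 8 μM levallorphan, subtracted from total. Ki by nonlinear regression. Protein measured by Lowry method.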

mouse KOR-1 = mouse KOR-1 (Mus musculus, UniProt P33534); test: [125I]BNtxA competition binding, CHO cell membranes, KOR-1; conditions: for fold higher KOR-1 affinity than corresponding 14-OH-epoxymorphinan analog: 6 vs 19, 16 vs 1, 17 vs 20; for selectivity for KOR-1 over 6TM/E11 sites: ratio of Ki; for Ki: read-out: Ki KOR-1, [125I]BNtxA 0.1 nM, CHO membranes, mouse KOR-1
Procedure, shortened: (§1)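 Membranes from CHO cells stably expressing the murine receptor clone, with no blockers, were incubated for 90 min at 25 °C in 50 mM potassium phosphate buffer (pH 7.4) with 5 mM MgSO4. Samples were then filtered on glass-fiber filters and washed with ice-cold 50 mM Tris-HCl (pH 7.4). Nonspecific binding was set with levallorphan 8 μM. Ki came from nonlinear regression. The 6TM/E11 comparison used mouse whole-brain membranes with CTAP, U50,488H and DPDPE, each at 200 nM.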

mouse DOR-1 = mouse DOR-1 (Mus musculus, UniProt P32300); test: [125I]BNtxA competition binding, CHO cell membranes, DOR-1; conditions: for fold higher DOR-1 affinity than corresponding 14-OH-epoxymorphinan analog: 6 vs 19, 16 vs 1, 17 vs 20; for selectivity for DOR-1 over 6TM/E11 sites: ratio of Ki; for Ki: read-out: Ki DOR-1, [125I]BNtxA 0.1 nM, CHO membranes, mouse DOR-1
Procedure, shortened: as §1

6TM/E11 = 6TM/E11 (Mus musculus, UniProt P42866); type: binding; conditions: for fold lower 6TM/E11 affinity than 1: compared with 1; for Ki: read-out: Ki 6TM/E11, [125I]BNtxA 0.1 nM, mouse brain, CTAP, DPDPE, U50,488 blockers at 200 nM
Procedure, shortened: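 Membrane homogenates of whole brain from wild-type mice. Blockers at 200 nM: CTAP for MOR-1, U50,488H for KOR-1 and DPDPE for DOR-1.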

CD1 mice [1] = test: radiant heat tail flick analgesia; type: in vivo, mouse; conditions: for tail flick analgesia (CI), ED50 / antinociception in vivo (in words): sc; for tail flick analgesia (CI), ED50: 30 min after dosing, mice, 95% CI or ± SEM; for antinociception in vivo (in words) / fold higher analgesic potency than morphine: tail flick; for fold higher analgesic potency than morphine: systemic (sc)
CD1 mice [2] = conditions: cited from earlier work
mice = test: conditioned place preference/aversion; type: in vivo, mouse; conditions: 2 days; for place conditioning response to drug alone: 16 1 mg/kg sc, morphine 10 mg/kg ip, U50,488 30 mg/kg ip, cocaine 10 mg/kg sc; for effect of pretreatment on cocaine-conditioned place preference: 16 1 mg/kg sc 10 min prior to cocaine 10 mg/kg sc
KOR-1 = KOR-1 (Mus musculus, UniProt P33534); test: [35S]GTPγS binding assay, KOR-1; type: biochemical
MOR-1 = MOR-1 (Mus musculus, UniProt P42866)
DOR-1 = DOR-1 (Mus musculus, UniProt P32300)
[3] = test system: C57BL/6J, MOR-1 KO or KOR-1 KO mice; conditions: C57BL/6J mice, sc
[4] = doses 30 times the antinociceptive ED50

C=CCN1CC[C@]23c4c5ccc(O)c4O[C@H]2[C@H](NC(=O)c2cccc(I)c2)C=C[C@H]3[C@H]1C5 [Compound 17, 17-Allyl-3-hydroxy-4,5α-epoxy-7,8-en-6-β-[(3′-iodo)benzamido]-morphinan]
fold higher MOR-1 affinity than corresponding 14-OH-epoxymorphinan analog (mouse MOR-1): 6.5 fold
selectivity for MOR-1 over 6TM/E11 sites (mouse MOR-1): 23 fold
Ki (mouse MOR-1): 0.034 ± 0.006 nM
fold higher KOR-1 affinity than corresponding 14-OH-epoxymorphinan analog (mouse KOR-1): 3.6 fold
selectivity for KOR-1 over 6TM/E11 sites (mouse KOR-1): 35 fold
Ki (mouse KOR-1): 0.022 ± 0.0043 nM
fold higher DOR-1 affinity than corresponding 14-OH-epoxymorphinan analog (mouse DOR-1): 6.7 fold
selectivity for DOR-1 over 6TM/E11 sites (mouse DOR-1): 2 fold
Ki (mouse DOR-1): 0.39 ± 0.0041 nM
fold lower 6TM/E11 affinity than 1 (6TM/E11): 4.9 fold
fold lower 6TM/E11 affinity than 20 (6TM/E11; compared with 20): 3.1 fold
Ki (6TM/E11): 0.78 ± 0.1 nM
tail flick analgesia (CI), ED50 (CD1 mice [1]): 0.53 (0.45, 0.59) mg/kg
antinociception in vivo (in words) (CD1 mice [1]): equipotent to both 1 and 20

O=C(N[C@@H]1CC[C@@]2(O)[C@H]3Cc4ccc(O)c5c4[C@@]2(CCN3CC2CC2)[C@H]1O5)c1cccc(I)c1 [Compound 1, 3-Iodobenzoyl-β-naltrexamine, reference compound]
Ki (mouse MOR-1): 0.11 ± 0.02 nM
Ki (mouse KOR-1): 0.03 ± 0.001 nM
Ki (mouse DOR-1): 0.24 ± 0.05 nM
Ki (6TM/E11): 0.16 ± 0.04 nM
tail flick analgesia (CI), ED50 (CD1 mice [1]): 0.39 (0.15, 0.58) mg/kg
antinociception ED50 (CD1 mice [2]; introduction): 0.39 mg/kg

COC(=O)[C@H]1[C@@H](OC(=O)c2ccccc2)C[C@@H]2CC[C@H]1N2C [cocaine, reference compound]
place conditioning response to drug alone (mice): significant place preference

O=C(N[C@@H]1C=C[C@H]2[C@H]3Cc4ccc(O)c5c4[C@@]2(CCN3CC2CC2)[C@H]1O5)c1cccc(I)c1 [Compound 16, 17-Cyclopropylmethyl-3-hydroxy-4,5α-epoxy-7,8-en-6-β-[(3′-iodo)benzamido]-morphinan]
fold higher MOR-1 affinity than corresponding 14-OH-epoxymorphinan analog (mouse MOR-1): 5 fold
selectivity for MOR-1 over 6TM/E11 sites (mouse MOR-1): 22 fold
Ki (mouse MOR-1): 0.021 ± 0.0034 nM
fold higher KOR-1 affinity than corresponding 14-OH-epoxymorphinan analog (mouse KOR-1): 4.7 fold
selectivity for KOR-1 over 6TM/E11 sites (mouse KOR-1): 73 fold
Ki (mouse KOR-1): 0.0064 ± 0.002 nM
fold higher DOR-1 affinity than corresponding 14-OH-epoxymorphinan analog (mouse DOR-1): 3 fold
selectivity for DOR-1 over 6TM/E11 sites (mouse DOR-1): 6 fold
Ki (mouse DOR-1): 0.08 ± 0.019 nM
fold lower 6TM/E11 affinity than 1 (6TM/E11): 3 fold
Ki (6TM/E11): 0.47 ± 0.009 nM
antinociception after pretreatment with NOP antagonist J-113,397 (CD1 mice [1]; CD1 mice, 16 0.5 mg/kg sc, J-113,397 30 mg/kg sc 15 min before, listed as 16 (MP1104)): No change in the antinociceptive efiect; also recorded: insensitive
antinociception after pretreatment with DOR-1 antagonist NTI (CD1 mice [1]; CD1 mice, 16 0.5 mg/kg sc, NTI 20 mg/kg sc 15 min before, listed as 16 (MP1104)): attenuated the antinociceptive effects; also recorded: partially antagonized
antinociception after pretreatment with both norBNI and NTI (CD1 mice [1]; CD1 mice, 16 0.5 mg/kg sc, listed as 16 (MP1104)): fully prevented antinociception; also recorded: eliminated the antinociceptive response
antinociception after pretreatment with KOR-1 antagonist norBNI (CD1 mice [1]; CD1 mice, 16 0.5 mg/kg sc, norBNI 10 mg/kg sc 24 h before, listed as 16 (MP1104)): attenuated the antinociceptive effects; also recorded: partially antagonized
antinociception after pretreatment with MOR-1 antagonist β-FNA (CD1 mice [1]; CD1 mice, 16 0.5 mg/kg sc, β-FNA 40 mg/kg sc 24 h before, listed as 16 (MP1104)): did not alter anti-nociception; also recorded: insensitive
tail flick analgesia (CI), ED50 (CD1 mice [1]): 0.33 ± 0.09 mg/kg
fold higher analgesic potency than morphine (CD1 mice [1]; listed as 16 (MP1104)): 15 fold
fold higher analgesic potency than morphine (CD1 mice [1]; listed as MP1104): approximately 15 fold
agonist efficacy at KOR-1 (in words) (KOR-1; [35S]GTPγS): full agonist eficacy
EC50 (KOR-1; read-out: EC50 KOR-1, [35S]GTPγS stimulation): 0.027 ± 0.002 nM
Emax (% stimulation) KOR-1 (KOR-1; relative to U50,488H at 100 nM): 104 ± 2.3 % stimulation
effect of pretreatment on cocaine-conditioned place preference (mice; listed as 16 (MP1104)): prevented significant place preference produced by cocaine; also recorded: prevented cocaine-conditioned place preference; also recorded: abolished cocaine preference; also recorded: effectively blocked cocaine-conditioned place preference
effect of pretreatment on cocaine-conditioned place preference (mice; listed as MP1104): prevented the reward behavior associated with cocaine
place conditioning response to drug alone (mice; listed as 16 (MP1104)): neither conditioned place preference nor aversion; also recorded: did not produce conditioned place preference or aversion; also recorded: produced neither preference nor aversion; also recorded: lacks rewarding and dysphoric properties
place conditioning response to drug alone (mice; listed as MP1104): did not cause place aversion or preference
agonist efficacy at MOR-1 (in words) (MOR-1; [35S]GTPγS, listed as 16 (MP1104)): full agonist eficacy; also recorded: full agonism
EC50 (MOR-1; read-out: EC50 MOR-1, [35S]GTPγS stimulation): 0.21 ± 0.03 nM
Emax (% stimulation) MOR-1 (MOR-1; relative to DAMGO at 100 nM): 103 ± 2.5 % stimulation
agonist efficacy at DOR-1 (in words) (DOR-1; [35S]GTPγS): full agonist eficacy
EC50 (DOR-1; read-out: EC50 DOR-1, [35S]GTPγS stimulation): 0.41 ± 0.11 nM
Emax (% stimulation) DOR-1 (DOR-1; relative to DPDPE at 100 nM): 88 ± 0.38 % stimulation
antinociception ED50 (95% confidence interval) [3]: 0.22 (0.17–0.29) mg/kg
seizures [4]: not observed to produce seizures

O=C(N[C@@H]1C=C[C@H]2[C@H]3Cc4ccc(O)c5c4[C@@]2(CCN3CCc2ccccc2)[C@H]1O5)c1cccc(I)c1 [Compound 15, 17-Phenethyl-3-hydroxy-4,5α-epoxy-7,8-en-6-β-[(3′-iodo)-benzamido]-morphinan]
selectivity for MOR-1 over 6TM/E11 sites (mouse MOR-1): 159 fold
Ki (mouse MOR-1): 0.088 ± 0.028 nM
selectivity for KOR-1 over 6TM/E11 sites (mouse KOR-1): 100 fold
Ki (mouse KOR-1): 0.14 ± 0.022 nM
selectivity for DOR-1 over 6TM/E11 sites (mouse DOR-1): 108 fold
Ki (mouse DOR-1): 0.13 ± 0.032 nM
Ki (6TM/E11): 14 ± 3.2 nM
tail flick analgesia (CI), ED50 (CD1 mice [1]): 1.3 (1.03, 2.2) mg/kg
fold higher analgesic potency than morphine (CD1 mice [1]): ~ 3 fold

CN1CC[C@]23c4c5ccc(O)c4O[C@H]2[C@@H](O)C=C[C@H]3[C@H]1C5 [morphine, reference compound]
place conditioning response to drug alone (mice): significant conditioned place preference
tail flick analgesia, ED50 (CD1 mice [2]): 4.96 ± 0.96^f mg/kg

CN1CC[C@]23c4c5ccc(O)c4O[C@H]2[C@H](NC(=O)c2cccc(I)c2)C=C[C@H]3[C@H]1C5 [Compound 6, 17-Methyl-3-hydroxy-4,5α-epoxy-7,8-en-6-β-[(3′-iodo)-benzamido]-morphinan]
fold higher MOR-1 affinity than corresponding 14-OH-epoxymorphinan analog (mouse MOR-1): 26 fold
Ki (mouse MOR-1): 0.037 ± 0.0051 nM
fold higher KOR-1 affinity than corresponding 14-OH-epoxymorphinan analog (mouse KOR-1): 224 fold
Ki (mouse KOR-1): 0.21 ± 0.046 nM
fold higher DOR-1 affinity than corresponding 14-OH-epoxymorphinan analog (mouse DOR-1): 3 fold
Ki (mouse DOR-1): 0.88 ± 0.08 nM
Ki (6TM/E11): 27 ± 18 nM
tail flick analgesia (CI), ED50 (CD1 mice [1]): 6.31 (4.6, 8.5) mg/kg
antinociception in vivo (in words) (CD1 mice [1]): potent antinociception

COc1ccc2c3c1O[C@H]1[C@H](NC(=O)c4cccc(I)c4)C=C[C@H]4[C@@H](C2)N(C)CC[C@@]341 [Compound 5, 17-Methyl-3-methoxy-4,5α-epoxy-7,8-en-6-β-[(3′-iodo)-benzamido]-morphinan]
Ki (mouse MOR-1): 1.2 ± 0.48 nM
Ki (mouse KOR-1): 10 ± 3.5 nM
Ki (mouse DOR-1): 49 ± 6.4 nM
Ki (6TM/E11): 61 ± 7.7 nM
tail flick analgesia (CI), ED50 (CD1 mice [1]): >10 mg/kg
